The source of these data is publication PMC4085996 (ChemMedChem, 2014).

“And” between values parts separate entries of the source, which are not always exact repeats. Equal entries are not always repeated. Where two headings read alike, the source gives them in different places.

A word on the CC50: it is the concentration giving 50% cytotoxicity. Read a high CC50 as better tolerance by the cells. Broadly, the EC50 is the concentration needed to bring the measured effect to its halfway point. By log P is commonly meant the decadic logarithm of the partition coefficient of the neutral form, usually between octanol and water. The low end stands for lower lipophilicity, the high end for higher lipophilicity.

In one data set the test system is TZM-bl cells. In words: CytoTox-Glo cytotoxicity assay. The class given is cell-based. Conditions: one day, average of two independent tests. Summed up: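 Run alongside the antiviral assays. TZM-bl cells were cultured for one day with graded concentrations of test compound. Percent viable cells was determined with the CytoTox-Glo kit according to the manufacturer's protocol.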

The subject of data set [1] is HIV-1 NL4-3 (wild-type) virus. In words: microbe, parasite or virus in culture. The class given is cell-based.
In data set [2] the test system is HIV-1 RT multidrug-resistant (RTMDR) viral strain. The conditions noted are these: read-out: EC50 RTMDR (prior studies); same assays for leads and drugs; cited from earlier work.
For data set [3], the system named is HIV-1 RTMDR (RT L74V, M41L, V106A, T215Y). The class given is cell-based. Conditions: TZM-bl cells; for Resistance fold change RTMDR: versus NL4-3(wt); for EC50: read-out: EC50 RTMDR.
For another data set, the system named is HIV-1 IIIB (wt). Nature of the data set: HIV-1 infection assay using MT-2 cells. The data set is classed as cell-based. Conditions: read-out: EC50 IIIB (wt); MT-2 cells. Summed up:
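MT-2 cells (10^4/well) infected overnight with 100 TCID50 HIV-1 IIIB in RPMI 1640 plus 10% FBS, with or without graded concentrations of test compound. Medium then replaced with compound-free medium. On day 4 post-infection, supernatants mixed with equal volume 5% Triton X-100 and p24 antigen quantified by ELISA. EC50 calculated from percent inhibition of p24 production.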

Data set [4] is described as follows: Microsomal stability assay. The class given is in vitro ADME. The conditions noted are these: 1 μM compound, 0.1 mg/mL human liver microsomes, 37 °C.
In another data set the test system is HIV-1 NL4-3 E138K mutant. The class given is cell-based. The conditions noted are these: TZM-bl cells; for Resistance fold change E138K: versus NL4-3(wt); for EC50: read-out: EC50 E138K.
A short description of data set [5]: Aqueous solubility measurement. The class given is physicochemical. The conditions noted are these: triplicate; for Aqueous solubility pH 2.0: pH 2.0, HPLC method; for Aqueous solubility pH 7.4: pH 7.4, HPLC method.
In a further data set the test system is HIV-1 NL4-3 K101E mutant. The data set is classed as cell-based. The conditions noted are these: TZM-bl cells; for Resistance fold change K101E: versus NL4-3(wt); for EC50: read-out: EC50 K101E.
The nature of the next data set: Log P measurement. The class given is physicochemical. The conditions noted are these: measured at pH7.4 by HPLC method, triplicate.
Data set [6] has as its system HIV-1 A17 (K103N and Y181C). The data set is classed as cell-based. Conditions: MT-2 cells; for Resistance fold change A17: versus IIIB (wt); for EC50: read-out: EC50 A17.
Setting [7] is: read-out: EC50 (NL4-3 infection of TZM-bl cells), mean ± SD, at least three independent experiments.
The mark [8] stands for this setting: read-out: EC50 NL4-3(wt), TZM-bl cells, Table 2.

On to `N#Cc1ccc(Nc2nc(Oc3c(F)cc(C=NO)cc3F)ccc2N)cc1` [6e, N^2-(4′-Cyanophenyl)amino-6-(2”,6”-difluoro-4”-(hydroxyimino)methyl)phenoxy pyridin-3-amine], for which the CC50 with TZM-bl cells was over 26200 nM. The EC50 in data set [1] (setting [7]) came out at 261 ± 55.1 nM.

With `Cc1cc(C#N)cc(C)c1Oc1nc(Nc2ccc(C#N)cc2)nc(N)c1Br` [1a, etravirine], the EC50 in [2] is 1 nM.

For `N#Cc1ccc(Nc2nc(Oc3c(F)cc(CCCO)cc3F)ccc2N)cc1` [6n, N^2-(4′-Cyanophenyl)amino-6-(2”,6”-difluoro-4”-(3-hydroxypropyl)phenoxy) pyridin-3-amine], in the data set with TZM-bl cells, the CC50 was over 25200 nM. The EC50 in data set [1] (setting [7]) came to 48 ± 9.8 nM.

For `N#CCCc1cc(F)c(Oc2ccc(N)c(Nc3ccc(C#N)cc3)n2)c(F)c1` [6l, 6-(4”-(2-Cyanoethyl)-2”,6”-difluoro)phenoxy-N^2-(4′-cyanophenyl)aminopyridin-3-amine], the CC50 in the data set with TZM-bl cells is over 10200 nM. In addition, the EC50 in [1] (setting [7]) was 2.81 ± 0.59 nM.

`COc1cc(/C=C/C#N)ccc1Oc1ccc(N)c(Nc2ccc(C#N)cc2)n1` [8e, (E)-N^2-(4′-Cyanophenyl)amino-6-(2”-methoxy-4”-cyanovinyl)phenoxypyridin-3-amine]: the CC50 in the data set with TZM-bl cells was over 20600 nM. Moreover, in [1] (setting [7]), the EC50 is 16.7 ± 4.33 nM.

On to `N#Cc1ccc(Nc2nc(Oc3c(F)cc(Br)cc3F)ccc2N)cc1` [6b], for which, in the data set with TZM-bl cells, the CC50 is over 9590 nM. For the same molecule, in data set [1] (setting [7]), the EC50 is 7.43 ± 1.1 nM.

For the molecule `N#C/C=C/c1cc(Br)c(Oc2ccc(N)c(Nc3ccc(C#N)cc3)n2)c(Br)c1` [8b, (E)-N^2-(4′-Cyanophenyl)amino-6-(4”-cyanovinyl-2”,6”-dibromo)phenoxypyridin-3-diamine], the “Resistance fold change RTMDR” value in [3] came to 2.2. The EC50 is 0.74 nM in [3]; 3.04 nM in the data set on HIV-1 IIIB (wt); 4.11 nM in the data set on HIV-1 NL4-3 E138K mutant; 7.63 nM in the data set with HIV-1 NL4-3 K101E mutant; 200 nM in data set [6]; 0.33 ± 0.09 nM in data set [1] (setting [7]). For the same molecule, the EC50 in data set [1] (setting [8]) stood at 0.33 nM. Besides, the “HLM t1/2” value in data set [4] was 21.87 min. Also, the “Resistance fold change E138K” value in the data set with HIV-1 NL4-3 E138K mutant is 12.4. In [5], the “Aqueous solubility pH 2.0” value was 0.63 μg/mL. Moreover, the “Aqueous solubility pH 7.4” value in data set [5] is 0.62 μg/mL. The “Resistance fold change K101E” value with HIV-1 NL4-3 K101E mutant is reported as 23.1. The “log P” value in “Log P measurement” worked out at 3.55. Also, the “Resistance fold change A17” value in data set [6] turned out to be 65.7. In the data set on TZM-bl cells, it took 8220 nM to reach half-maximal cytotoxicity (CC50).

For `N#C/C=C/c1cc(F)c(Oc2ccc(N)c(Nc3ccc(C#N)cc3)n2)c(F)c1` [6g, (E)-N^2-(4′-Cyanophenyl)amino-6-(4”-cyanovinyl-2”,6”-difluoro)phenoxypyridin-3-amine], the “Resistance fold change RTMDR” value in [3] stood at 46.3. Also, the EC50 in [3] was 34.7 nM; in the data set with HIV-1 IIIB (wt), 1.11 nM; with HIV-1 NL4-3 E138K mutant, 7.71 nM; with HIV-1 NL4-3 K101E mutant, 7.2 nM; in data set [6] it was over 500 nM; in data set [1] (setting [7]), 0.75 ± 0.18 nM. Also, in [1] (setting [8]), the EC50 worked out at 0.75 nM. Also, the “HLM t1/2” value in data set [4] was 76.46 min. Further, the “Resistance fold change E138K” value in the data set with HIV-1 NL4-3 E138K mutant turned out to be 10.3. In data set [5], the “Aqueous solubility pH 2.0” value turned out to be 1.27 μg/mL. Besides, the “Aqueous solubility pH 7.4” value in data set [5] is 0.72 μg/mL. In addition, the “Resistance fold change K101E” value with HIV-1 NL4-3 K101E mutant is reported as 9.6. Also, in the data set “Log P measurement”, the “log P” value is 3.48. Besides, the “Resistance fold change A17” value in data set [6] is on record as over 450. This molecule displayed a CC50 in the data set with TZM-bl cells of 11000 nM.

Turning to “N^2-(4′-Cyanophenyl)amino-6-(4”-(2-cyano)propylcarbamoyl-2”,6”-difluoro)phen oxypyridin-3-amine [6m]”, the cytotoxic concentration (CC50) with TZM-bl cells was 15100 nM. In data set [1] (setting [7]), the EC50 worked out at 350 ± 52 nM.

Regarding `N#Cc1ccc(Nc2nc(Oc3c(F)cccc3F)ccc2N)cc1` [6a, N^2-(4′-Cyanophenyl)amino-6-(2”,6”-difluoro)phenoxypyridin-3-amine], the “Resistance fold change RTMDR” value in data set [3] was determined as 0.52. Moreover, the EC50 in [3] is 3.55 nM; in the data set on HIV-1 NL4-3 E138K mutant, over 29 nM; in the data set with HIV-1 NL4-3 K101E mutant, 53 nM; in [1] (setting [7]) it was 6.78 ± 1.18 nM; in data set [1] (setting [8]), 6.78 nM. Also, the “HLM t1/2” value in data set [4] came to 44.01 min. In addition, the “Resistance fold change E138K” value with HIV-1 NL4-3 E138K mutant was determined as 4.3. For the same molecule, in data set [5], the “Aqueous solubility pH 2.0” value is 8.42 μg/mL. Besides, the “Aqueous solubility pH 7.4” value in [5] is given as 1.58 μg/mL. Further, the “Resistance fold change K101E” value with HIV-1 NL4-3 K101E mutant was 7.82. In addition, the “log P” value in the data set “Log P measurement” is reported as over 5. In addition, the CC50 in the data set on TZM-bl cells stood at 19200 nM.

With `N#Cc1ccc(Nc2nc(Oc3c(F)cc(/C=C/C(N)=O)cc3F)ccc2N)cc1` [6k, (E)-N^2-(4′-Cyanophenyl)amino-6-(2”,6”-difluoro-4”-(2-carbamoyl)vinyl)phenoxy pyridin-3-amine], the CC50 in the data set with TZM-bl cells is over 24600 nM. In addition, the EC50 in [1] (setting [7]) worked out at 614 ± 118 nM.

Turning to `N#Cc1ccc(Nc2nc(Oc3c(F)cc(C#N)cc3F)ccc2N)cc1` [6f, N^2-(4′-Cyanophenyl)amino-6-(2”,6”-difluoro-4”-cyano)phenoxypyridin-3-amine], in the data set on TZM-bl cells, the half-maximal cytotoxic concentration (CC50) was over 9390 nM. In data set [1] (setting [7]), the EC50 came to 5.16 ± 1.57 nM.

On to `CC(=O)CCc1cc(F)c(Oc2ccc(N)c(Nc3ccc(C#N)cc3)n2)c(F)c1` [6i, N^2-(4′-Cyanophenyl)amino-6-(2”,6”-difluoro-4”-(3-oxobutyl)phenoxy)pyridin-3-amine], for which, in the data set with TZM-bl cells, the CC50 is over 9800 nM. The EC50 in [1] (setting [7]) came to 4.66 ± 0.95 nM.

In the case of `N#C/C(=C\c1cc(F)c(Oc2ccc(N)c(Nc3ccc(C#N)cc3)n2)c(F)c1)C(N)=O` [6h, (E)-6-[4”-(3-Amino-2-cyano-3-oxoprop-1-enyl)-2”,6”-difluoro]phenoxy-N^2-(4′-cyanophenyl)pyridin-2,3-diamine], in the data set with TZM-bl cells, the CC50 was found to be 15800 nM. Further, the EC50 in data set [1] (setting [7]) was 370 ± 59 nM.

With `N#Cc1ccc(Nc2nc(Oc3c(Br)cc(C#N)cc3Br)ccc2N)cc1` [8a, 6-(4”-Cyano-2”,6”-dibromo)phenoxy-N^2-(4′-cyanophenyl)pyridin-2,3-diamine], the “Resistance fold change RTMDR” value in data set [3] is 2.6. For the same molecule, the EC50 is 2.47 nM in [3]; 12.4 nM in the data set on HIV-1 IIIB (wt); 5.44 nM with HIV-1 NL4-3 E138K mutant; 3.09 nM with HIV-1 NL4-3 K101E mutant; 384 nM in [6]; 0.99 nM and 0.93 nM in data set [1] (setting [7]). Moreover, the concentration giving a half-maximal response (EC50) in data set [1] (setting [8]) worked out at 0.93 nM. The “HLM t1/2” value in [4] is listed as 41.66 min. For the same molecule, the “Resistance fold change E138K” value in the data set with HIV-1 NL4-3 E138K mutant came out at 5.8. In data set [5], the “Aqueous solubility pH 2.0” value stood at 0.79 μg/mL. In addition, in data set [5], the “Aqueous solubility pH 7.4” value was 0.72 μg/mL. Moreover, the “Resistance fold change K101E” value in the data set with HIV-1 NL4-3 K101E mutant is recorded as 3.3. Besides, the “log P” value in the data set “Log P measurement” is 3.30. Moreover, the “Resistance fold change A17” value in data set [6] is given as 30.8. In the data set with TZM-bl cells, this molecule had a CC50 of 13200 nM.

Regarding `CC(=O)OCc1cc(F)c(Oc2ccc(N)c(Nc3ccc(C#N)cc3)n2)c(F)c1` [6d, N^2-(4′-Cyanophenyl)amino-6-(2”,6”-difluoro-4”-acetoxymethyl)phenoxypyridin-3-amine], the EC50 in [1] (setting [7]) was determined as 290 ± 46 nM.

`CCCOC(=O)c1cc(F)c(Oc2ccc(N)c(Nc3ccc(C#N)cc3)n2)c(F)c1` [6j, N^2-(4′-Cyanophenyl)amino-6-(2”,6”-difluoro-4”-propylcarbmethoxy)phenoxypyr idin-3-amine]: the 50% cytotoxic concentration (CC50) with TZM-bl cells is 15300 nM. The EC50 in data set [1] (setting [7]) stood at 99 ± 19 nM.

On to `N#C/C=C/c1cc(Cl)c(Oc2ccc(N)c(Nc3ccc(C#N)cc3)n2)c(Cl)c1` [8d, (E)-N^2-(4′-Cyanophenyl)amino-6-(4”-cyanovinyl-2”,6”-dichloro)phenoxypyridin-3-amine], for which, in data set [4], the “HLM t1/2” value was 39.61 min. Further, in data set [5], the “Aqueous solubility pH 2.0” value came to 0.81 μg/mL and the “Aqueous solubility pH 7.4” value is 0.70 μg/mL. Besides, the “log P” value in the data set “Log P measurement” is over 5. The molecule further yielded a CC50 with TZM-bl cells of 10700 nM. In [1] (setting [7]), the EC50 was determined as 8.14 ± 2.49 nM.

`N#Cc1ccc(Nc2nc(Oc3c(F)cc(CO)cc3F)ccc2N)cc1` [6c, N^2-(4′-Cyanophenyl)amino-6-(2”,6”-difluoro-4”-hydroxymethyl)phenoxypyridine-3-amine]: the CC50 with TZM-bl cells was over 27200 nM. In addition, the EC50 in data set [1] (setting [7]) worked out at 57.1 ± 9.2 nM.
